Assays:
Format in all cases: cell-based
[1] = system: DND-41; assay: Anticancer screening, MTS cell proliferation assay, 72 h; conditions: Homo sapiens
In short: (§1)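 HL-60, K-562, Z-138 and DND-41 suspension cells were seeded at 2500–6000 cells/well directly into wells already containing test compound at seven concentrations (100 to 6.4 × 10−3 µM). After 72 h, MTS reagent was added and absorbance read at 490 nm. GI50 is the concentration giving 50% growth inhibition. Two independent experiments were run, each point at least in triplicate.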

[2] = system: K-562; assay: as above; conditions: Homo sapiens
In short: as §1

[3] = system: Capan-1; assay: Anticancer screening, MTS cell proliferation assay, 72 h; conditions: Homo sapiens
In short: (§2)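 Human solid-tumour lines were grown as monolayers in supplier-recommended media at 37 °C, 5% CO2. LN-229 was seeded at 375 and Capan-1 at 250 cells/well and incubated overnight. Cells were then exposed for 72 h to seven concentrations (100 to 6.4 × 10−3 µM). MTS reagent was added and absorbance read at 490 nm. Two independent experiments were run, each point at least in triplicate.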

[4] = system: Z-138; assay: Anticancer screening, MTS cell proliferation assay, 72 h; conditions: Homo sapiens
In short: as §1

[5] = system: HL-60; assay: as above; conditions: Homo sapiens
In short: as §1

[6] = system: HCT 116; assay: Anticancer screening, MTT assay, 72 h; conditions: Homo sapiens
In short: (§3)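 Monolayer cultures were kept at 37 °C, 5% CO2 and plated on day 0 at 3 × 10^4 cells/mL (HCT 116, H460) or 5 × 10^4 cells/mL (MCF-7). Test agents were added in ten-fold dilutions (10−8 to 10−4 M) and incubated 72 h. Growth was read by MTT at 570 nm. GI50 is the concentration giving 50% inhibition. Two independent experiments were run, points at least in triplicate.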

[7] = system: MCF-7; assay: Anticancer screening, MTT assay, 72 h; conditions: Homo sapiens, MCF7, 72 h
In short: as §3

[8] = system: H460; assay: Anticancer screening, MTT assay, 72 h; conditions: Homo sapiens
In short: as §3

[9] = system: LN-229; assay: Anticancer screening, MTS cell proliferation assay, 72 h; conditions: Homo sapiens
In short: as §2

Row | SMILES | GI50 ([1]; DND41, 72 h) [µM] | GI50 ([2]; K562, 72 h) [µM] | GI50 ([3]; CAPAN-1, 72 h) [µM] | GI50 ([4]; Z-138, 72 h) [µM] | GI50 ([5]; HL-60, 72 h) [µM] | GI50 ([6]; HCT-116, 72 h) [µM] | GI50 [7] [µM] | GI50 ([8]; NCI-H460, 72 h) [µM] | GI50 ([9]; LN-229, 72 h) [µM] | GI50 ([1]; DND41) [µM] | GI50 ([2]; K562) [µM] | GI50 ([3]; CAPAN-1) [µM] | GI50 ([4]; Z-138) [µM] | GI50 ([5]; HL-60) [µM] | GI50 ([6]; HCT-116) [µM] | GI50 ([8]; NCI-H460) [µM] | GI50 ([9]; LN-229) [µM]
1 | CCN(CC)CCCC(C)Nc1ccnc2cc(Cl)ccc12 (stereo not shown) [CQ, chloroquine diphosphate, reference compound] | 53.7 ± 6.9 | 45 ± 0.7 | 14.9 ± 1.5 | 13.6 ± 0.6 | 13 ± 0.2 | 16 ± 3 | 6 ± 1.8 | 13 ± 0.8 | 22 ± 2.8 |  |  |  |  |  |  |  | 
2 | C=C(CC(=O)OC)C(=O)Nc1ccc(F)cc1 [Compound 2, Methyl 3-[(4-fluorophenyl)carbamoyl]but-3-enoate] | 15.7 | 15.9 ± 1 | 2.8 ± 0.6 | 8.4 ± 0.5 | 9.3 ± 0.5 | 4 ± 1 | 2 ± 0.1 | 15 ± 1 | 8 ± 0.6 |  |  |  |  |  |  |  | 
3 | C=C(CC(=O)OC)C(=O)Nc1cccc(C(F)(F)F)c1 [Compound 3, Methyl 3-{[3-(trifluoromethyl)phenyl]carbamoyl}but-3-enoate] | 21.2 ± 4 | 13.9 ± 0.6 | 1.9 ± 0.3 | 5.4 ± 0.1 | 3.7 ± 0.1 | 3 ± 1 | 2 ± 0.4 | 9 ± 2 | 4.4 ± 0.1 |  |  |  |  |  |  |  | 
4 | C=C(CC(=O)OC)C(=O)Nc1ccc(C(F)(F)F)cc1 [Compound 4, Methyl 3-{[4-(trifluoromethyl)phenyl]carbamoyl}but-3-enoate] | 16.1 ± 0.4 | 31.3 ± 3 | 5.3 ± 0.5 | 8.2 ± 0.4 | 8 ± 0.8 | 3 ± 1 | 1 ± 0.3 | 11 ± 3 | 7.7 ± 0.2 |  |  |  |  |  |  |  | 
5 | C=C(CC(=O)OC)C(=O)Nc1cc(OC)cc2cccnc12 [Compound 5, Methyl 3-[(6-methoxyquinolin-8-yl)carbamoyl]but-3-enoate] | 25.5 ± 9.4 | 31 ± 3.9 | 6.3 ± 2.3 | 6.1 ± 0.3 | 10.1 ± 0.1 | 12 ± 2 | 10 ± 2.5 | 8 ± 2 | 6.2 ± 0.4 |  |  |  |  |  |  |  | 
6 | C=C(CC(=O)OC)C(=O)Nc1cccnc1 [Compound 6, Methyl 3-[(pyridin-3-yl)carbamoyl]but-3-enoate] | 26.3 ± 6.6 | 49.9 ± 2.2 | 8.9 ± 0.1 | 10.9 | 13.1 ± 1 | 12 ± 2 | 3 ± 1 | 18 ± 1 | 10.2 ± 1 |  |  |  |  |  |  |  | 
7 | CC(=O)O[C@@]12CO[C@@H]1C[C@H](O)[C@@]1(C)C(=O)[C@H](O)C3=C(C)[C@@H](OC(=O)[C@H](O)[C@@H](NC(=O)OC(C)(C)C)c4ccccc4)C[C@@](O)([C@@H](OC(=O)c4ccccc4)[C@H]21)C3(C)C [DTX, docetaxel, reference compound] |  |  |  |  |  |  |  |  |  | 0.002 ± 0.0012 | 0.0096 ± 0.0033 | 0.0045 ± 0.002 | 0.0014 ± 0.0009 | 0.0104 ± 0.0024 | 0.0045 ± 0.0044 | 0.0058 ± 0.0038 | 0.0035 ± 0.0012
8 | CN[C@@H]1C[C@H]2O[C@@](C)([C@@H]1OC)n1c3ccccc3c3c4c(c5c6ccccc6n2c5c31)C(=O)NC4 [STS, staurosporine, reference compound] |  |  |  |  |  |  |  |  |  | 0.0161 ± 0.0105 | 0.0337 ± 0.0036 | 0.0323 ± 0.0032 | 0.0261 ± 0.0139 | 0.0312 ± 0.0123 | 0.023 ± 0.0114 | 0.048 ± 0.0023 | 0.0634 ± 0.0223

Second part, led by results:

Row | GI50 ([1]; DND41, 72 h) [µM] | GI50 ([2]; K562, 72 h) [µM] | GI50 ([3]; CAPAN-1, 72 h) [µM] | GI50 ([4]; Z-138, 72 h) [µM] | GI50 ([5]; HL-60, 72 h) [µM] | GI50 ([6]; HCT-116, 72 h) [µM] | GI50 [7] [µM] | GI50 ([8]; NCI-H460, 72 h) [µM] | GI50 ([9]; LN-229, 72 h) [µM] | SMILES | GI50 ([1]; DND41) [µM] | GI50 ([2]; K562) [µM] | GI50 ([3]; CAPAN-1) [µM] | GI50 ([4]; Z-138) [µM] | GI50 ([5]; HL-60) [µM] | GI50 ([6]; HCT-116) [µM] | GI50 ([8]; NCI-H460) [µM] | GI50 ([9]; LN-229) [µM]
9 | 21 ± 2.2 | 43.4 | 6.8 ± 1.7 | 9 ± 0.2 | 10.6 ± 0.7 | 7 ± 2 | 3 ± 1.1 | 16 ± 2 | 8.1 ± 0.3 | C=C(CC(=O)OC)C(=O)Nc1cncc(F)c1 [Compound 7, Methyl 3-[(5-fluoropyridin-3-yl)carbamoyl]but-3-enoate] |  |  |  |  |  |  |  | 
10 | 16.3 ± 0.1 | 53.3 ± 2.7 | 9.1 ± 0.7 | 10.2 ± 0.3 | 11 ± 0.3 | 3 ± 1 | 6 ± 1 | 16 ± 2 | 8.4 ± 0.1 | C=C(CC(=O)OC)C(=O)NCc1cccnc1 [Compound 8, Methyl 3-{[(pyridin-3-yl)methyl]carbamoyl}but-3-enoate] |  |  |  |  |  |  |  | 
11 | 18.5 ± 2.4 | 34.5 ± 8.7 | 5.9 ± 0.2 | 5.6 ± 1.6 | 9.6 ± 0.6 | 4 ± 1 | 2 ± 1 | 15 ± 1 | 6.2 ± 0.8 | C=C(CC(=O)OC)C(=O)NCCc1cccnc1 [Compound 9, Methyl 3-{[2-(pyridin-3-yl)ethyl]carbamoyl}but-3-enoate] |  |  |  |  |  |  |  | 
12 | 18.9 ± 4.2 | 16.5 ± 1 | 2.4 ± 0.9 | 2.6 ± 0.3 | 4.9 ± 0.8 | 3 ± 1 | 2 ± 1.2 | 11 ± 1 | 6.5 ± 1.2 | C=C(CC(=O)OC)C(=O)NCCc1c[nH]c2ccc(OC)cc12 [Compound 10, Methyl 3-{[2-(5-methoxy-1H-indol-3-yl)ethyl]carbamoyl}but-3-enoate] |  |  |  |  |  |  |  | 
13 | 18.1 ± 1.1 | 28.1 ± 7.1 | 5.4 ± 3.3 | 11 ± 0.2 | 11.1 ± 0.6 | 2.5 ± 0.07 | 4 ± 1 | 4 ± 0.5 | 4.3 ± 2.2 | C=C(CC(=O)OC)C(=O)NCCCC(C)Nc1cc(OC)cc2cccnc12 (stereo not shown) [Compound 11, Methyl 3-({4-[(6-methoxyquinolin-8-yl)amino]pentyl}carbamoyl)but-3-enoate] |  |  |  |  |  |  |  | 
14 | 3.1 ± 0.1 | 8.1 ± 0.4 | 1.3 ± 0.4 | 1.9 ± 0.1 | 1.9 | 2 ± 0.05 | 0.8 ± 0.3 | 2 ± 0.9 | 1.1 ± 0.1 | C=C(CC(=O)OC)C(=O)NCCCCNc1ccnc2cc(Cl)ccc12 [Compound 12, Methyl 3-({4-[(7-chloroquinolin-4-yl)amino]butyl}carbamoyl)but-3-enoate] |  |  |  |  |  |  |  | 
15 | 36.7 ± 10 | 46.9 ± 0.7 | 32.2 ± 2.7 | 12.2 ± 0.1 | 10.3 ± 1.5 | 2 ± 0.8 | 1.4 ± 0.1 | 3.5 ± 1.3 | 10.8 ± 2.5 | C=C(CC(=O)OC)C(=O)NCCCCNc1cc(C(F)(F)F)nc2c(C(F)(F)F)cccc12 [Compound 13, Methyl 3-[(4-{[2,8-bis(trifluoromethyl)quinolin-4-yl]amino}butyl)carbamoyl]but-3-enoate] |  |  |  |  |  |  |  | 
16 |  |  |  |  |  | 13 ± 0.2 | 11 ± 0.3 | 23 ± 1 |  | COc1ccc2[nH]c(CCNC(=O)C=C(C)C(=O)NCCc3c[nH]c4ccc(OC)cc34)cc2c1 [Compound 14, N′-[2-(5-methoxy-1H-indol-2-yl)ethyl]-N-[2-(5-methoxy-1H-indol-3-yl)ethyl]-2-methylbut-2-enediamide] |  |  |  |  |  |  |  | 

Source: paper PMC7548052 (Molecular Diversity, 2020)
